Source: ChEMBL document CHEMBL3244248, “Substituted 3-amino-1,1-diaryl-2-propanols as potential antidepressant agents” (J Med Chem, 1979)
Activity calls are given as the source filed them. The rule behind the calls is not given here.

Tests used:
Ileum = assay: Anticholinergic effect in guinea pig ileum assessed as inhibition of acetylcholine-induced contraction; format: tissue-based; settings: Cavia porcellus, read-out: pA2 (converted)
Procedure, shortened: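 Guinea pig ileum contracted by acetylcholine. ED50 values were generated from a dose–response fit, p = D^E/(D^E + K^E), and converted to pA2. pA2 is the negative log10 of the molar antagonist concentration that reduces the effect of two equal acetylcholine doses to that of a single dose.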

Mus musculus [1] = assay: Antidepressant activity against reserpine-induced hypothermia CFLP mouse model assessed as change in esophageal temperature at 6 mg/kg, po treated before 2 to 24 hrs of reserpine challenge; format: functional, organism-based; set-up: dose 6 mg/kg
Procedure, shortened: (§1)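 Male CFLP mice (18–23 g), two groups of five, received oral compound or vehicle 24, 18 and 2 h before iv reserpine base (1 mg/kg). Esophageal temperature was read before reserpine and at 2, 4 and 6 h. Test-minus-control mean differences at the three times were summed and corrected for the 0 h difference, giving Δ6 (°C).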

Mus musculus [2] = organism: Mus musculus; assay: Anticholinergic effect in CFLP mouse assessed as mydriasis; settings: in vivo
[3] = Anticholinergic effect in sc dosed CFLP mouse assessed as inhibition of pilocarpine-induced salivation; format: organism-based; settings: in vivo
Procedure, shortened: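 Male CFLP mice (18–23 g), groups of eight. Vehicle or drug was given sc 20 min before urethane anaesthesia (1.8 g/kg sc), and pilocarpine (2 mg/kg sc) followed 10 min later. Salivation areas on chromatography paper were measured by planimeter every 5 min for 35 min. Percentage change from control was regressed against log dose to give an ED50 with fiducial limits.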

Mus musculus [4] = assay: Antidepressant activity against reserpine-induced hypothermia CFLP mouse model assessed as change in esophageal temperature at 5 mg/kg, po treated before 2 to 24 hrs of reserpine challenge; format: functional, organism-based; set-up: dose 5 mg/kg; procedure, shortened: as §1
Mus musculus [5] = assay: Antidepressant activity against reserpine-induced hypothermia CFLP mouse model assessed as change in esophageal temperature at 100 mg/kg, po treated before 2 to 24 hrs of reserpine challenge; format: functional, organism-based; set-up: dose 100 mg/kg; procedure, shortened: as §1
Mus musculus [6] = assay: Antidepressant activity against reserpine-induced hypothermia CFLP mouse model assessed as change in esophageal temperature at 10 mg/kg, po treated before 2 to 24 hrs of reserpine challenge; format: functional, organism-based; set-up: dose 10 mg/kg; procedure, shortened: as §1
Mus musculus [7] = assay: Antidepressant activity against reserpine-induced hypothermia CFLP mouse model assessed as change in esophageal temperature at 3 mg/kg, po treated before 2 to 24 hrs of reserpine challenge; format: functional, organism-based; set-up: dose 3 mg/kg; procedure, shortened: as §1
Mus musculus [8] = assay: Antidepressant activity against reserpine-induced hypothermia CFLP mouse model assessed as change in esophageal temperature < 5 degC at 100 mg/kg, po treated before 2 to 24 hrs of reserpine challenge; format: functional, organism-based; set-up: dose 100 mg/kg; procedure, shortened: as §1
Mus musculus [9] = assay: Antidepressant activity against reserpine-induced hypothermia CFLP mouse model assessed as change in esophageal temperature at 30 mg/kg, po treated before 2 to 24 hrs of reserpine challenge; format: functional, organism-based; set-up: dose 30 mg/kg; procedure, shortened: as §1
Mus musculus [10] = assay: Antidepressant activity against reserpine-induced hypothermia CFLP mouse model assessed as change in esophageal temperature < 5 degC at 30 mg/kg, po treated before 2 to 24 hrs of reserpine challenge
Mus musculus [11] = assay: Antidepressant activity against reserpine-induced hypothermia CFLP mouse model assessed as change in esophageal temperature at 1 mg/kg, po treated before 2 to 24 hrs of reserpine challenge; format: functional, organism-based; set-up: dose 1 mg/kg; procedure, shortened: as §1
Mus musculus [12] = assay: Antidepressant activity against reserpine-induced hypothermia CFLP mouse model assessed as change in esophageal temperature at 4 mg/kg, po treated before 2 to 24 hrs of reserpine challenge; format: functional, organism-based; set-up: dose 4 mg/kg; procedure, shortened: as §1
[13] = Inhibition of radiolabeled dopamine uptake in whole rat brain synaptosome; format: functional, tissue-based
Brain = assay: In vivo inhibition of hydroxytryptamine-induced depletion of rat brain noradrenaline; format: functional
Mus musculus [14] = assay: Toxicity in mouse assessed as CNS stimulation up to 8 mg/kg, po; format: organism-based, Central nervous system; set-up: dose 8 mg/kg, route oral; settings: in vivo
Rattus norvegicus = assay: Toxicity in substantia nigra lesioned rat assessed as turning behaviour up to 50 mg/kg, po; format: organism-based; set-up: dose 50 mg/kg, route oral; settings: in vivo
Procedure, shortened: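 Rats with a unilateral substantia nigra lesion, dosed orally at up to 50 mg/kg, and observed for turning.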

[15] = Inhibition of radiolabeled noradrenaline uptake in whole rat brain synaptosome; format: functional, tissue-based
[16] = Inhibition of radiolabeled 5-hydroxytryptamine uptake in whole rat brain synaptosome; format: functional, tissue-based
Mus musculus [17] = assay: Antidepressant activity against reserpine-induced hypothermia CFLP mouse model assessed as change in esophageal temperature at 60 mg/kg, po treated before 2 to 24 hrs of reserpine challenge; format: functional, organism-based; set-up: dose 60 mg/kg; procedure, shortened: as §1
Mus musculus [18] = assay: Antidepressant activity against reserpine-induced hypothermia CFLP mouse model assessed as change in esophageal temperature at 20 mg/kg, po treated before 2 to 24 hrs of reserpine challenge; format: functional, organism-based; set-up: dose 20 mg/kg; procedure, shortened: as §1
Mus musculus [19] = assay: Antidepressant activity against reserpine-induced hypothermia CFLP mouse model assessed as change in esophageal temperature at 16 mg/kg, po treated before 2 to 24 hrs of reserpine challenge; format: functional, organism-based; set-up: dose 16 mg/kg; procedure, shortened: as §1

SMILES: CNCC(O)C(c1ccccc1)c1ccccc1.Cl (stereo unspecified)
- Kb (Ileum): 10 µM
- deltaT (Mus musculus [1]): 6.1 °C
- ED50 (Mus musculus [2]): 144 mg/kg
- ED50 [3]: 40 mg/kg

SMILES: CNCC(O)C(c1ccccc1)c1ccccc1Cl (stereo unspecified)
- deltaT (Mus musculus [4]): 8.6 °C

SMILES: COC(c1ccccc1)(c1ccccc1)C(O)CN(C)C (stereo unspecified)
- deltaT (Mus musculus [5]): 6.9 °C

SMILES: CCN(CC)CC(O)C(c1ccccc1)c1ccccc1 (stereo unspecified)
- deltaT (Mus musculus [6]): 5 °C

SMILES: CN(C)CC(O)C(c1ccccc1)c1cc(Cl)cc(Cl)c1 (stereo unspecified)
- deltaT (Mus musculus [7]): 6.2 °C

SMILES: CN(C)CC(O)C(c1ccccc1)C1CCCCC1 (stereo in doubt; 39a)
- Activity (Mus musculus [8]): inactive

SMILES: CNCC(C)(O)C(c1ccccc1)c1ccccc1 (stereo unspecified)
- deltaT (Mus musculus [9]): 8.9 °C

SMILES: Br.CN(C)CC(O)C(c1ccccc1)c1ccccc1 (stereo unspecified)
- Kb (Ileum): 6.31 µM
- deltaT (Mus musculus [4]): 5.3 °C
- ED50 (Mus musculus [2]): 53 mg/kg
- ED50 [3]: 36 mg/kg

SMILES: CN(C)CC(O)C(c1ccccc1)c1cccc(Br)c1.Cl (stereo unspecified)
- Kb (Ileum): 7.94 µM
- deltaT (Mus musculus [4]): 12.4 °C
- ED50 (Mus musculus [2]): 49 mg/kg
- ED50 [3]: > 100 mg/kg
- Activity (Mus musculus [7]): inactive

SMILES: CN(C)CC(O)C(O)(c1ccccc1)c1ccccc1 (stereo unspecified)
- deltaT (Mus musculus [9]): 5.5 °C

SMILES: COc1ccc(C(c2ccccc2)C(O)CN(C)C)cc1 (stereo unspecified)
- deltaT (Mus musculus [6]): 5.9 °C

SMILES: CNCC(O)C(c1ccccc1)c1ccc(C)cc1 (stereo unspecified)
- deltaT (Mus musculus [5]): 5.4 °C
- Activity (Mus musculus [10]): inactive

SMILES: CN1CCN(CC(O)C(c2ccccc2)c2ccccc2)CC1 (stereo unspecified)
- deltaT (Mus musculus [9]): 6.3 °C

SMILES: OC(CNCc1ccccc1)C(c1ccccc1)c1ccccc1 (stereo unspecified)
- Activity (Mus musculus [8]): inactive

SMILES: OC(CN1CCCCC1)C(c1ccccc1)c1ccccc1 (stereo unspecified)
- deltaT (Mus musculus [5]): 9.9 °C

SMILES: CN(C)CC(O)C(c1ccccc1)c1ccc(F)cc1 (stereo unspecified)
- Kb (Ileum): 15.8 µM
- deltaT (Mus musculus [4]): 5.8 °C
- ED50 (Mus musculus [2]): 26 mg/kg
- ED50 [3]: > 100 mg/kg

SMILES: CN(C)CC(OC(=O)c1ccccc1)C(c1ccccc1)c1cccc(Cl)c1 (stereo unspecified)
- deltaT (Mus musculus [6]): 5.2 °C

SMILES: OC(CN1CCOCC1)C(c1ccccc1)c1ccccc1 (stereo unspecified)
- deltaT (Mus musculus [5]): 11 °C

SMILES: Cc1ccccc1C(c1ccccc1)C(O)CN(C)C (stereo unspecified)
- deltaT (Mus musculus [6]): 10.4 °C

SMILES: CN(C)CC(O)C(c1ccccc1)c1ccccc1Cl.Cl (stereo unspecified)
- deltaT (Mus musculus [11]): 6.6 °C
- Kb (Ileum): 6.31 µM
- ED50 (Mus musculus [2]): 29 mg/kg
- ED50 [3]: 24 mg/kg

SMILES: CC(=O)OC(CN(C)C)C(c1ccccc1)c1ccccc1 (stereo unspecified)
- deltaT (Mus musculus [4]): 10.2 °C
- Activity (Mus musculus [12]): inactive

SMILES: CN(C)CC(O)(c1ccccc1)C(c1ccccc1)c1ccccc1 (stereo unspecified)
- Activity (Mus musculus [10]): inactive

SMILES: Br.CN(C)C[C@H](O)C(c1ccccc1)c1ccccc1
- Kb (Ileum): 3.16 µM
- ED50 (Mus musculus [2]): 26 mg/kg
- ED50 [3]: 63 mg/kg

SMILES: CC(O)(CN)C(c1ccccc1)c1ccccc1 (stereo unspecified)
- Activity (Mus musculus [8]): inactive

SMILES: Cc1ccc(C(c2ccccc2)C(O)CN(C)C)cc1 (stereo unspecified)
- Activity (Mus musculus [8]): inactive

SMILES: NCC(O)C(c1ccccc1)c1ccccc1 (stereo unspecified)
- Activity (Mus musculus [8]): inactive

SMILES: CN(C)CC(O)C(c1ccccc1)c1cccc(Cl)c1.Cl (stereo unspecified)
- deltaT (Mus musculus [11]): 5.3 °C
- IC50 [13]: 8.9 µM
- Kb (Ileum): 15.8 µM
- ED50 (Mus musculus [2]): 42 mg/kg
- ED50 (Brain): 30 mg/kg
- ED50 [3]: 33 mg/kg
- Activity (Mus musculus [14]): Toxic
- Activity (Rattus norvegicus): Non-toxic
- IC50 [15]: 1.2 µM
- IC50 [16]: 9.8 µM

SMILES: CN(C)CC(O)C(Cc1ccccc1)c1ccccc1 (stereo unspecified)
- deltaT (Mus musculus [9]): 8.6 °C

SMILES: Br.CN(C)C[C@@H](O)C(c1ccccc1)c1ccccc1
- Kb (Ileum): 7.94 µM
- ED50 (Mus musculus [2]): 46 mg/kg
- ED50 [3]: 51 mg/kg

SMILES: CN(C)CC(O)C(c1ccc(F)cc1)c1ccc(F)cc1 (stereo unspecified)
- deltaT (Mus musculus [6]): 7.8 °C

SMILES: CCN(C)CC(O)C(c1ccccc1)c1ccccc1.Cl (stereo unspecified)
- Kb (Ileum): 50.1 µM
- Activity (Mus musculus [4]): inactive
- ED50 (Mus musculus [2]): 36 mg/kg
- ED50 [3]: 43 mg/kg
- deltaT (Mus musculus [6]): 10.2 °C

SMILES: CN(C)CC(O)C(c1ccccc1)c1ccc(Cl)c(Cl)c1 (stereo unspecified)
- deltaT (Mus musculus [6]): 7.2 °C

SMILES: CNCC(O)C(c1ccccc1)c1ccc(Cl)cc1 (stereo unspecified)
- deltaT (Mus musculus [6]): 8.8 °C

SMILES: CN(C)CC(O)C(c1ccccc1)c1cccc(C(F)(F)F)c1.Cl (stereo unspecified)
- Kb (Ileum): 1.58 µM
- deltaT (Mus musculus [4]): 9 °C
- ED50 (Mus musculus [2]): 26 mg/kg

SMILES: CN(C)CC(O)C(c1ccccc1)c1cccs1 (stereo unspecified)
- deltaT (Mus musculus [17]): 8.4 °C

SMILES: CN(Cc1ccccc1)CC(O)C(c1ccccc1)c1ccccc1 (stereo unspecified)
- deltaT (Mus musculus [6]): 6.1 °C

SMILES: CN(C)CC(O)C(O)(c1ccccc1)c1ccc(F)cc1 (stereo unspecified)
- deltaT (Mus musculus [6]): 7.5 °C

SMILES: CN(C)CCCN1c2ccccc2CCc2ccccc21 [IMIPRAMINE]
- Kb (Ileum): 0.00126 µM
- deltaT (Mus musculus [18]): 6.8 °C
- ED50 (Mus musculus [2]): 20 mg/kg
- ED50 [3]: 3.3 mg/kg

SMILES: CN(C)CC(O)C(c1ccccc1)c1ccc(Cl)cc1.O=C(O)CCC(=O)O (stereo unspecified)
- Kb (Ileum): 7.94 µM
- ED50 (Mus musculus [2]): 40 mg/kg
- ED50 [3]: 71 mg/kg
- deltaT (Mus musculus [19]): 6.3 °C

SMILES: CN(C)CC(O)C(c1ccccc1)C1CCCCC1 (stereo in doubt; 39b)
- Activity (Mus musculus [8]): inactive

SMILES: CN(CCCO)CC(O)C(c1ccccc1)c1ccccc1 (stereo unspecified)
- deltaT (Mus musculus [9]): 12.4 °C

SMILES: CN(C)CC(O)C(CCc1ccccc1)c1ccccc1 (stereo unspecified)
- deltaT (Mus musculus [5]): 7.4 °C

SMILES: CN(Cc1ccccc1)CC(O)C(c1ccccc1)c1ccc(F)cc1 (stereo unspecified)
- deltaT (Mus musculus [6]): 7.3 °C
